Consider five molecules from ChEMBL document CHEMBL3868642, “Discovery of novel curcumin derivatives targeting xanthine oxidase and urate transporter 1 as anti-hyperuricemic agents” (Bioorg Med Chem, 2017).

The test system of assay [1] is Mus musculus. The assay is described as follows: Antihyperuricemic activity in fasted Kun Ming mouse assessed as inhibition of potassium oxonate-induced uric acid level in serum at 10 mg/kg qd administered 1 hr post potassium oxonate-challenge for 7 days via oral gavage measured 1 hr post last dose by phosphotungstic acid method relative to vehicle-treated control. The class given is functional.

For assay [2], the system named is Mus musculus. The experiment in a line: Uricosuric activity in potassium oxonate-induced Kun Ming mouse model of hyperuricemia assessed as increase in uric acid excretion in urine at 10 mg/kg qd administered 1 hr post potassium oxonate-challenge for 7 days via oral gavage measured up to 24 hrs post last dose by phosphotungstic acid method relative to vehicle-treated control. The class given is functional.

For assay [3], the target named is T1, Solute carrier family 22 member 12 (Homo sapiens, UniProt Q96S37).
T1 sequence (Q96S37 whole entry): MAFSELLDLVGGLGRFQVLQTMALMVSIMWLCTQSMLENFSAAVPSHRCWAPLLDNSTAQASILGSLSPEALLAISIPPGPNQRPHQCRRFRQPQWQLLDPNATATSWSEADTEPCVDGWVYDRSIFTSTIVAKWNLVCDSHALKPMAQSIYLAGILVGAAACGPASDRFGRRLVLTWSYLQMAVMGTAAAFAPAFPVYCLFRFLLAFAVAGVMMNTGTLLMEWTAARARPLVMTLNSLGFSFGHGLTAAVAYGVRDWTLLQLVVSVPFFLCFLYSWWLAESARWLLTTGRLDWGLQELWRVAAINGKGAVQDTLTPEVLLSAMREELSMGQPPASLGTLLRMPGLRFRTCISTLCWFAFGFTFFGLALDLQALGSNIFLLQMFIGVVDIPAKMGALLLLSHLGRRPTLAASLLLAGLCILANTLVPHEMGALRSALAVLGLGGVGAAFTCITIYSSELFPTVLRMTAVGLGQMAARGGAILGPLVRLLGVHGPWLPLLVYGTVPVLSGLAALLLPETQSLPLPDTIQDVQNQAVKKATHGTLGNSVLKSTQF
The assay is described as follows: Inhibition of URAT1 (unknown origin) expressed in HEK293 cells assessed as inhibition of [14C]-uric acid uptake at 100 uM preincubated for 30 mins followed by [14C]-uric acid addition by liquid scintillation counting analysis relative to control. The format is cell-based.

For assay [4], the target named is Xanthine dehydrogenase/oxidase (Homo sapiens, UniProt P47989). The assay is described as follows: Inhibition of xanthine oxidase (unknown origin) assessed as reduction in uric acid formation preincubated for 5 mins followed by addition of xanthine substrate measured every minute up to 8 mins.
Sequence of Xanthine dehydrogenase/oxidase (P47989 whole entry): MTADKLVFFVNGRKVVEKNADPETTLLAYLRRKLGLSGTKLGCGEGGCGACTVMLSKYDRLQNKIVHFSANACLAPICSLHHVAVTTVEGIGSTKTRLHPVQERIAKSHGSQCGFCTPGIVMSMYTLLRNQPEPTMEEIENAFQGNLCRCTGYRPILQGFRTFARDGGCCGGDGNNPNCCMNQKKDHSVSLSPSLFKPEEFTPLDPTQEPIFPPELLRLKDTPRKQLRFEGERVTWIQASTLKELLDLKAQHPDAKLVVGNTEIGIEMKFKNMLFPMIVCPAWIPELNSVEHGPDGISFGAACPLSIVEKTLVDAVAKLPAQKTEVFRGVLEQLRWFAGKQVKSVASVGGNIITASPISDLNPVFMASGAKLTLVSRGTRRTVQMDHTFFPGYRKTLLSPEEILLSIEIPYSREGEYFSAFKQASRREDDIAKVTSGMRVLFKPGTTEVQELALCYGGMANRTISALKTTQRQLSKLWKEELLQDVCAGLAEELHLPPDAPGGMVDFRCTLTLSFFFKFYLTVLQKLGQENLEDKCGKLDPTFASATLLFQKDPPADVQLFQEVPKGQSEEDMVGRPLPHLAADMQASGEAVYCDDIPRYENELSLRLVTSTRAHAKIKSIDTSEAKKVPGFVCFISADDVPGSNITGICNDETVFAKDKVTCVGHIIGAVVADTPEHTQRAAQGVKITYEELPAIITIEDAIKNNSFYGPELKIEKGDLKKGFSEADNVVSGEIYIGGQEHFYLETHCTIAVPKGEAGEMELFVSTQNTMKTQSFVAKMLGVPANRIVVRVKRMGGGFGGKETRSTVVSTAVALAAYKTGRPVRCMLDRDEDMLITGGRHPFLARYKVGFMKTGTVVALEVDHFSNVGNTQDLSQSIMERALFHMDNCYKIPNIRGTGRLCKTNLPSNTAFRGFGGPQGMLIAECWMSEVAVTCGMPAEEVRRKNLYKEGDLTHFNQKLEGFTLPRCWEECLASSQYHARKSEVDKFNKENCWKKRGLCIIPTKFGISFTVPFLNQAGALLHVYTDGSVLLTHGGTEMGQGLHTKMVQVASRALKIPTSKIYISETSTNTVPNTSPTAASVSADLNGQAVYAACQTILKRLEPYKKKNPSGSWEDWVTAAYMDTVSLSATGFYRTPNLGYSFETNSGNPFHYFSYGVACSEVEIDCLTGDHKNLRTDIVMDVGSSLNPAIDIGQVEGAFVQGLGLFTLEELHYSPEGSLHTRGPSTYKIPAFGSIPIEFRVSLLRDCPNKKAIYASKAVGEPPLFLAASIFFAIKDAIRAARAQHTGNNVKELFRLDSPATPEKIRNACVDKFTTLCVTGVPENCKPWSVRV
In assay [5] the test system is Mus musculus. The assay is described as follows: Antihyperuricemic activity in potassium oxonate-induced Kun Ming mouse model of hyperuricemia assessed as reduction in uric acid level in serum at 10 mg/kg, po qd administered via oral gavage 1 hr post potassium oxonate-challenge for 7 consecutive days by phosphotungstic acid method. The format is functional, organism-based. In a few lines: (§1)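 Male Kun-Ming mice, 18–22 g, acclimatised one week, food withdrawn 1 h before dosing. Once-daily oral gavage of oxonate 250 mg/kg or 0.5% CMC-Na at 8:00, then test agent in 0.5% CMC-Na at 9:00, for seven days. 24 h urine collected from day six in metabolic cages. Serum taken 1 h after final dose, liver tissue removed. Uric acid measured by phosphotungstic acid method. n = 8.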

Assay [6] deals with Mus musculus. The experiment in a line: Antihyperuricemic activity in potassium oxonate-induced Kun Ming mouse model of hyperuricemia assessed as uricosuric activity by measuring increase in urinary uric acid excretion at 10 mg/kg, po qd administered via oral gavage 1 hr post potassium oxonate-challenge for 7 consecutive days measured up to 24 hrs post last dose by phosphotungstic acid method. The format is functional, organism-based. Put shortly:
as §1

Assay [7] concerns Mus musculus. The experiment in a line: In vivo inhibition of potassium oxonate-induced hepatic XOD activity in Kun Ming mouse model of hyperuricemia at 10 mg/ kg, po qd administered 1 hr post potassium oxonate-challenge for 7 consecutive days via oral gavage relative to control. The class given is functional.
The subject of assay [8] is Mus musculus. The experiment in a line: Antihyperuricemic activity in potassium oxonate-induced Kun Ming mouse model of hyperuricemia assessed as oxonate-induced hepatic XOD activity at 10 mg/ kg, po qd administered 1 hr post potassium oxonate-challenge for 7 consecutive days via oral gavage relative to oxonate-treated control. The class given is functional.
The test system of assay [9] is Mus musculus. The experiment in a line: Antihyperuricemic activity in potassium oxonate-induced Kun Ming mouse model of hyperuricemia assessed as reduction in hepatic uric acid level at 10 mg/kg, po qd administered via oral gavage 1 hr post potassium oxonate-challenge for 7 consecutive days by phosphotungstic acid method. The format is functional, organism-based. In a few lines:
as §1

Assay [10] can be described thus: Decrease in potassium oxonate-induced renal URAT1 expression in Kun Ming mouse model of hyperuricemia at 10 mg/ kg, po qd administered 1 hr post potassium oxonate-challenge for 7 consecutive days via oral gavage by Western blot method relative to oxonate-treated control. The class given is functional, organism-based. A general note: In western blotting, separated proteins are transferred to a membrane and probed.

Calls of active or inactive are those of the source. No cut-off for these calls is given here.

One may read the inhibition in vivo as the relative decrease from the control value, in per cent. On to `COc1cc(/C=C2\CCC/C(=C\c3cc(C(C)(C)C)c(O)c(C(C)(C)C)c3)C2=O)cc(OC)c1`, for which the inhibition in vivo at 10 mg/kg in the assay with Mus musculus [1] turned out to be 7.74%. The Activity in the assay with Mus musculus [2] is recorded as 19.35%.

For orientation: inhibition means the drop in the measured response relative to a control, in per cent. The term IC50 denotes the point on the concentration scale where inhibition reaches its midpoint. For `COc1cc(/C=C2\CCC/C(=C\c3cccc(Br)c3)C2=O)cc(OC)c1`, in the assay on Mus musculus [1], the inhibition in vivo at 10 mg/kg is 47.3%. Further, in the assay with Mus musculus [2], the Activity worked out at 44.71%. Moreover, the inhibition at 100 µM in assay [3] worked out at 20.7%. The concentration for half-maximal inhibition (IC50) in [4] was 18.9 nM.

Take `Oc1ncnc2[nH]ncc12` [ALLOPURINOL]: in the assay on Mus musculus [1], the inhibition in vivo at 10 mg/kg lay in the range of 118 to 148%. The Activity with Mus musculus [2] worked out at 88.6%; with Mus musculus [8], 43.4%. The outcome in the assay on Mus musculus [5], in the assay with Mus musculus [6] and with Mus musculus [9] was Active. Also, the inhibition entry in the assay on Mus musculus [7] is “Active”.

Take `CCc1oc2ccccc2c1C(=O)c1cc(Br)c(O)c(Br)c1` [BENZBROMARONE]: in the assay with Mus musculus [1], the inhibition in vivo at 10 mg/kg worked out at 99.7%. Also, the Activity in the assay with Mus musculus [2] worked out at 37.58%; in the assay with Mus musculus [8], 11.3%. Also, the inhibition at 100 µM in assay [3] came out at 42.5%. In addition, the result (with Mus musculus [5]; in the assay with Mus musculus [6]; in [10]; with Mus musculus [9]) was Active.

On to `COc1cc(/C=C2\CCC/C(=C\c3ccc(N(C)C)cc3)C2=O)cc(OC)c1`, for which, in the assay with Mus musculus [1], the inhibition in vivo at 10 mg/kg worked out at 20.1%. The Activity with Mus musculus [2] came out at 10.74%.
